Results as given in ChEMBL document CHEMBL4177768, “Synthesis and Biological Evaluation of Derivatives of Indoline as Highly Potent Antioxidant and Anti-inflammatory Agents” (J Med Chem, 2018).
The source made the active and inactive calls. No cut-off for these calls is given here.

Key:
RAW264.7 [1] = assay: Antiinflammatory activity in mouse RAW264.7 cells assessed as reduction in LPS-induced nitric oxide production at 1 nM incubated for 2 hrs prior to LPS challenge measured after 24 hrs by Griess assay; assay type: functional; parameters: scale not given: the % may be the effect or the level left
Procedure, shortened: (§1)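 RAW 264.7 macrophages were plated at 1×10^5 per well, grown overnight and washed with PBS. Compounds in water (final 1 pM-100 nM, medium with 2% FCS) were added 2 h at 37 °C before E. coli 0111:B4 LPS, 2.5 µg/mL. TNF-α was sampled at 8 h; IL-6 and nitrite (Griess) at 24 h. ELISA was used for cytokines. Values are % of the LPS + medium value in each experiment. Budesonide was the reference. 2-3 experiments, 6 wells per concentration.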

RAW264.7 [2] = assay: Antiinflammatory activity in mouse RAW264.7 cells assessed as reduction in LPS-induced nitric oxide production at 1 pM to 100 nM incubated for 2 hrs prior to LPS challenge measured after 24 hrs by Griess assay; assay type: functional, cell-based; procedure, shortened: as §1
RAW264.7 [3] = assay: Antiinflammatory activity in mouse RAW264.7 cells assessed as reduction in LPS-induced IL-6 production at 1 nM incubated for 2 hrs prior to LPS challenge measured after 24 hrs by ELISA; assay type: functional; parameters: scale not given: the % may be the effect or the level left; procedure, shortened: as §1
RAW264.7 [4] = assay: Antiinflammatory activity in mouse RAW264.7 cells assessed as reduction in LPS-induced TNF-alpha production at 1 pM to 100 nM incubated for 2 hrs prior to LPS challenge measured after 8 hrs by ELISA; assay type: functional, cell-based; procedure, shortened: as §1
RAW264.7 [5] = assay: Antiinflammatory activity in mouse RAW264.7 cells assessed as reduction in LPS-induced TNF-alpha production at 1 nM incubated for 2 hrs prior to LPS challenge measured after 8 hrs by ELISA; assay type: functional; parameters: scale not given: the % may be the effect or the level left; procedure, shortened: as §1
RAW264.7 [6] = assay: Cytoprotective activity against H2O2-induced oxidative stress in mouse RAW264.7 cells assessed as cell viability at 10 nM incubated for 2 hrs prior to H2O2 addition measured after 24 hrs by MTT assay (reference value: 68 to 72.8%); assay type: functional; conditions: read-out: Activity
RAW264.7 [7] = assay: Antiinflammatory activity in mouse RAW264.7 cells assessed as reduction in LPS-induced IL6 production at 1 pM to 100 nM incubated for 2 hrs prior to LPS challenge measured after 24 hrs by ELISA; assay type: functional, cell-based; procedure, shortened: as §1
RAW264.7 [8] = assay: Cytoprotective activity against H2O2-induced oxidative stress in mouse RAW264.7 cells assessed as cell viability at 100 nM incubated for 2 hrs prior to H2O2 addition measured after 24 hrs by MTT assay (reference value: 68 to 72.8%); assay type: functional; conditions: read-out: Activity
RAW264.7 [9] = assay: Cytoprotective activity against H2O2-induced oxidative stress in mouse RAW264.7 cells assessed as decrease in caspase-3 activity at 1 pM incubated for 4 hrs prior to H2O2 addition measured after 90 mins by caspase-GloR reagent-based luminescence assay relative to control; assay type: functional
Procedure, shortened: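 RAW 264.7 macrophages were pretreated with compound (1 pM or 1 nM) 4 h before H2O2 100 µM. Medium was replaced with fresh DMEM after 90 min and plates were incubated overnight. Caspase-Glo 3/7 reagent was added and luminescence read after 30 min at room temperature. Mean ± SD, 4-6 replicates.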

RAW264.7 [10] = assay: Cytoprotective activity against H2O2-induced oxidative stress in mouse RAW264.7 cells assessed as decrease in LDH release at 1 pM incubated for 2 hrs prior to H2O2 addition by colorimetric assay relative to control; assay type: functional; parameters: scale not given: the % may be the effect or the level left
Procedure, shortened: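 RAW 264.7 cells were seeded and pretreated with compound before H2O2 100 µM, in serum-free medium. Collected medium was centrifuged and incubated with reaction mix 30 min at room temperature. LDH was measured as NADH formation by colorimetric read at 490 nm. n = 8-10 replicates per concentration.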

RAW264.7 [11] = assay: Cytoprotective activity against H2O2-induced oxidative stress in mouse RAW264.7 cells assessed as decrease in LDH release at 1 pM incubated for 2 hrs prior to H2O2 addition by colorimetric assay relative to control; parameters: scale not given: the % may be the effect or the level left
RAW264.7 [12] = assay: Cytoprotective activity against H2O2-induced oxidative stress in mouse RAW264.7 cells assessed as cell viability at 1 pM incubated for 2 hrs prior to H2O2 addition measured after 24 hrs by MTT assay (reference value: 68 to 72.8%); assay type: functional; conditions: read-out: Activity
Mus musculus [13] = assay: Antiinflammatory activity in Balb/C mouse assessed as reduction in LPS-induced IL6 production in spleen at 1 umol/kg, sc administered LPS 15 mins post compound treatment measured after 4 hrs by ELISA; assay type: functional, organism-based
Procedure, shortened: (§2)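 Male Balb/C mice, 7-8 weeks old, given compound sc (0.1, 1 or 10 µmoles/kg) or saline. LPS 10 mg/kg was given ip 15 min later, and mice were killed 4 h after that. Spleens were homogenized in PBS with protease inhibitor and centrifuged at 14,000 g, 4 °C. Cytokines in plasma and tissue supernatants were measured by ELISA, with protein by BCA. Dexamethasone 5.6 µmoles/kg was the reference. n = 8-10 mice per treatment.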

[14] = Cytotoxicity against mouse RAW264.7 cells assessed as cell viability at 10^-7 M after 24 hrs by MTT assay relative to control; assay type: cell-based; conditions: read-out: Activity
Procedure, shortened: (§3)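 RAW 264.7 cells, seeded at 1×10^4 cells/mL and incubated 24 h, were exposed to compound from 1 pM to 100 nM. Viability was read by MTT (final 0.5 mg/mL, 1 h at 37 °C), with formazan dissolved in DMSO and OD at 570 nm. Results are compared with medium-only cells.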

RAW264.7 [15] = assay: Antiinflammatory activity in mouse RAW264.7 cells assessed as reduction in LPS-induced nitric oxide production at 100 pM incubated for 2 hrs prior to LPS challenge measured after 24 hrs by Griess assay; assay type: functional; parameters: scale not given: the % may be the effect or the level left; procedure, shortened: as §1
Mus musculus [16] = assay: Antiinflammatory activity in Balb/C mouse assessed as reduction in LPS-induced IL6 production in liver at 0.1 to 10 umol/kg, sc administered LPS 15 mins post compound treatment measured after 4 hrs by ELISA; assay type: functional, organism-based
Mus musculus [17] = assay: Antiinflammatory activity in Balb/C mouse assessed as reduction in LPS-induced TNF-alpha production in plasma at 1 umol/kg, sc administered LPS 15 mins post compound treatment measured after 4 hrs by ELISA; assay type: functional, organism-based; procedure, shortened: as §2
RAW264.7 [18] = assay: Antiinflammatory activity in mouse RAW264.7 cells assessed as reduction in LPS-induced TNF-alpha production at 100 pM incubated for 2 hrs prior to LPS challenge measured after 8 hrs by ELISA; assay type: functional; parameters: scale not given: the % may be the effect or the level left; procedure, shortened: as §1
[19] = Cytotoxicity against mouse RAW264.7 cells assessed as cell viability at 10^-12 M after 24 hrs by MTT assay relative to control; assay type: cell-based; conditions: read-out: Activity; procedure, shortened: as §3
[20] = Cytotoxicity against mouse RAW264.7 cells assessed as cell viability at 10^-10 M after 24 hrs by MTT assay relative to control; assay type: cell-based; conditions: read-out: Activity; procedure, shortened: as §3
Mus musculus [21] = assay: Antiinflammatory activity in Balb/C mouse assessed as reduction in LPS-induced IL6 production in brain at 0.1 to 10 umol/kg, sc administered LPS 15 mins post compound treatment measured after 4 hrs by ELISA; assay type: functional, organism-based
RAW264.7 [22] = assay: Antiinflammatory activity in mouse RAW264.7 cells assessed as reduction in LPS-induced IL-6 production at 100 pM incubated for 2 hrs prior to LPS challenge measured after 24 hrs by ELISA; assay type: functional; parameters: scale not given: the % may be the effect or the level left; procedure, shortened: as §1
Mus musculus [23] = assay: Antiinflammatory activity in Balb/C mouse assessed as reduction in LPS-induced TNF-alpha production in spleen at 1 umol/kg, sc administered LPS 15 mins post compound treatment measured after 4 hrs by ELISA; assay type: functional, organism-based; procedure, shortened: as §2
[24] = Cytotoxicity against mouse RAW264.7 cells assessed as cell viability at 10^-11 M after 24 hrs by MTT assay relative to control; assay type: cell-based; conditions: read-out: Activity; procedure, shortened: as §3
Mus musculus [25] = assay: Antiinflammatory activity in Balb/C mouse assessed as reduction in LPS-induced IL6 production in plasma at 1 umol/kg, sc administered LPS 15 mins post compound treatment measured after 4 hrs by ELISA; assay type: functional, organism-based; procedure, shortened: as §2
[26] = Cytotoxicity against mouse RAW264.7 cells assessed as cell viability at 10^-8 M after 24 hrs by MTT assay relative to control; assay type: cell-based; conditions: read-out: Activity; procedure, shortened: as §3
[27] = Cytotoxicity against mouse RAW264.7 cells assessed as cell viability at 10^-9 M after 24 hrs by MTT assay relative to control; assay type: cell-based; conditions: read-out: Activity; procedure, shortened: as §3

SMILES: COc1ccc2c(c1)CCN2CCCNC(C)C.Cl.Cl
- Activity (RAW264.7 [1]): 50%
- Activity (RAW264.7 [2]): Dose-dependent effect
- Activity (RAW264.7 [3]): 50%
- Activity (RAW264.7 [4]): Dose-dependent effect
- Activity (RAW264.7 [5]): 50%
- viability at 0.01 µM (RAW264.7 [6]): 87.1%

SMILES: CC(C)NC(=O)CCN1CCc2ccc(F)cc21
- Activity (RAW264.7 [7]): inactive
- Activity (RAW264.7 [2]): inactive
- Activity (RAW264.7 [4]): inactive
- viability at 0.1 µM (RAW264.7 [8]): 86.9%

SMILES: Cc1ccc(S(C)(=O)=O)cc1.Cc1ccc(S(C)(=O)=O)cc1.NCCCN1CCc2cccc(OCc3ccccc3)c21
- Activity (RAW264.7 [2]): Dose-dependent effect
- Activity (RAW264.7 [9]): inactive
- Activity (RAW264.7 [4]): Dose-dependent effect
- viability at 0.1 µM (RAW264.7 [8]): 79.3%

SMILES: COc1ccc2c(c1)CCN2CCC(=O)O
- Activity (RAW264.7 [7]): inactive
- Activity (RAW264.7 [2]): inactive
- Activity (RAW264.7 [4]): inactive
- viability at 0.1 µM (RAW264.7 [8]): 87.1%

SMILES: COC(=O)CCN1CCc2cc(OC)ccc21.Cl
- Activity (RAW264.7 [2]): Active
- Activity (RAW264.7 [10]): 16%
- Activity (RAW264.7 [9]): 60%
- Activity (RAW264.7 [11]): 16%
- viability at 1 pM (RAW264.7 [12]): 91%

SMILES: COc1ccc2c(c1)CCN2CCCO.Cl
- Activity (Mus musculus [13]): Active
- Activity (RAW264.7 [7]): Active
- viability at 24 h, 0.1 µM [14]: 91.9%
- Activity (RAW264.7 [2]): Active
- Activity (RAW264.7 [15]): 50%
- Activity (Mus musculus [16]): Active
- Activity (Mus musculus [17]): Active
- Activity (RAW264.7 [18]): 50%
- viability at 24 h, 1e-06 µM [19]: 91.9%
- viability at 24 h, 0.0001 µM [20]: 93.9%
- Activity (Mus musculus [21]): Active
- Activity (RAW264.7 [4]): Active
- Activity (RAW264.7 [22]): 50%
- Activity (Mus musculus [23]): Active
- viability at 24 h, 1e-05 µM [24]: 93.4%
- Activity (Mus musculus [25]): Active
- viability at 1 pM (RAW264.7 [12]): 95.6%
- viability at 24 h, 0.01 µM [26]: 91.4%
- viability at 24 h, 0.001 µM [27]: 95.3%

SMILES: COC(=O)CCC1CNc2ccccc21 (centres undefined)
- Activity (RAW264.7 [1]): Active
- viability at 24 h, 0.1 µM [14]: 92.9%
- Activity (RAW264.7 [15]): Active
- Activity (RAW264.7 [18]): Active
- Activity (RAW264.7 [3]): Active
- viability at 24 h, 1e-06 µM [19]: 99.5%
- viability at 24 h, 0.0001 µM [20]: 96.6%
- Activity (RAW264.7 [22]): Active
- Activity (RAW264.7 [5]): Active
- viability at 24 h, 1e-05 µM [24]: 93.2%
- viability at 24 h, 0.01 µM [26]: 94.5%
- viability at 24 h, 0.001 µM [27]: 97.1%
